The values that follow come from PMC3774303 (Journal of medicinal chemistry, 2013).

Entries after “also recorded” stand apart in the source; their conditions may differ.

In test [1] the target is T1, T-L activity of purified 20S rabbit proteasome (Oryctolagus cuniculus, UniProt G1SWK8).
T1 sequence (G1SWK8 44-271): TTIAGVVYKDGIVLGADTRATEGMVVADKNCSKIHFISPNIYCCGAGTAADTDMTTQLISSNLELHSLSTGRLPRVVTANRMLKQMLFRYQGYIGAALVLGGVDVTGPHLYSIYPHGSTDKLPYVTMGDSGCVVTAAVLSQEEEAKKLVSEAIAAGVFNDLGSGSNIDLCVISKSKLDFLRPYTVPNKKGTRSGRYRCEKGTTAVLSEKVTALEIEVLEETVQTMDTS
The experiment in a line: T-L proteolytic activity assay, fluorogenic peptide Bz-Val-Gly-Arg-AMC. In kind it is biochemical.

The test system of test [2] is CT-L activity of rabbit 20S proteasome. Description: Dialysis using purified rabbit 20S proteasome. Type of test: biochemical. The essentials: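 Dialysed (3500 MWCO) against assay buffer at 4 °C; sampled at 0, 0.25, 1, 2, 4 and 18 h. CT-L activity read with 20 μM Suc-LLVY-AMC, 1 h at 37 °C, AMC ex 355/em 460 nm. Normalised to DMSO control.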
Test [3] concerns the target PGPH-L activity of purified 20S rabbit proteasome (Oryctolagus cuniculus, UniProt G1T235). The experiment in a line: PGPH-L proteolytic activity assay, fluorogenic peptide Z-Leu-Leu-Glu-AMC. In kind it is biochemical.
For test [4], the system named is MDA-MB-468 cells. The experiment in a line: MTT proliferation/survival assay. In kind it is cell-based, human. The settings on record: 120 h incubation. The essentials: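 MDA-MB-468 cells were grown in DMEM with 10% FBS and penicillin/streptomycin at 37 °C in 5% CO2, then attached overnight. They were exposed to varying inhibitor concentrations for 120 h. MTT (1 mg/ml in fresh medium) was added for 3 h, formazan dissolved in DMSO, and absorbance read at 540 nm. IC50 came from the fit Y = M + (L–M)/(1+10^(X–logIC50)).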

Test [5] has as its target T2, CT-L proteolytic activity of the purified rabbit 20S proteasome (Oryctolagus cuniculus, UniProt G1T4Q9).
T2 sequence (G1T4Q9 60-263): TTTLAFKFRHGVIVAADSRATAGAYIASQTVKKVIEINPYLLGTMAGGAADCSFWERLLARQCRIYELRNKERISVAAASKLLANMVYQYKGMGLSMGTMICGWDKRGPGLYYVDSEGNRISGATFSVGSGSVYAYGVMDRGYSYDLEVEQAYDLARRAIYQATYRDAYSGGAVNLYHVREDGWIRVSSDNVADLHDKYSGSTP
Description: CT-L proteolytic activity assay, fluorogenic peptide Suc-Leu-Leu-Val-Tyr-AMC. In kind it is biochemical. The settings on record: for fold loss of CT-L activity compared to 11ad: relative to 11ad; for IC50: IC50 (μM) CT-L, 1 nM purified 20S rabbit proteasome, 20 μM Suc-Leu-Leu-Val-Tyr-AMC, 1 h at 37 °C, average of 2 or more determinations.

Test [6] concerns the target proteasomal CT-L activity in intact human MDA-MB-468 cancer cells (Homo sapiens, UniProt P28074). The experiment in a line: CT-L activity in intact MDA-MB-468 cells. Type of test: cell-based.

With `Cc1ccc(OCC(=O)N(Cc2nc(-c3ccc(C)cc3)no2)C(C)C)cc1` [Compound 1, N-Isopropyl-N-((3-p-tolyl-1,2,4-oxadiazol-5-yl)methyl)-2-(p-tolyloxy)acetamide], the IC50 in test [1] and in test [3] was > 100 µM throughout. For the same molecule, the “time to full recovery of CT-L activity upon dialysis” value in test [2] (pre-incubation with 10 μM compound for 30 min, dialysis at 4 °C) is ≤ 2 h. Further, the “inhibition of tumor cell survival/proliferation (MTT)” value in test [4] was “inhibited survival/proliferation”.

For the molecule `CCCc1ccc(OCC(=O)N(Cc2nc(-c3cccnc3)no2)C(C)C)cc1` [Compound 11ad], the values for the IC50 in test [1], in test [6] and in test [3] were > 100 µM, 0.37 µM and > 100 µM, respectively. Besides, the “fold more potent than 1 (CT-L IC50)” value in test [5] (relative to compound 1) is given as 22 fold. Further, the “inhibition of tumor cell survival/proliferation (MTT)” value in test [4] is recorded as “inhibited survival/proliferation; also recorded: anti-proliferative activity at low micromolar concentrations”.

Turning to `CCCc1ccc(OCC(=O)N(Cc2nc(-c3cnccn3)no2)C(C)C)cc1` [Compound 11am, N-Isopropyl-2-(4-propylphenoxy)-N-((3-(pyrazin-2-yl)-1,2,4-oxadiazol-5-yl)methyl)acetamide], the “fold loss of CT-L activity compared to 11ad” value in test [5] amounted to 3 fold.

For `CCCc1ccc(OCC(=O)N(Cc2nc(-c3ncccn3)no2)C(C)C)cc1` [Compound 11ao, N-Isopropyl-2-(4-propylphenoxy)-N-((3-(pyrimidin-2-yl)-1,2,4-oxadiazol-5-yl)methyl)acetamide], the “fold loss of CT-L activity compared to 11ad” value in test [5] came out at 40 fold.

Take `CC(C)N(Cc1nc(-c2ccccc2)no1)C(=O)COc1ccccc1` [Compound 11j, N-Isopropyl-2-phenoxy-N-((3-phenyl-1,2,4-oxadiazol-5-yl)methyl)acetamide]: in test [5] (relative to compound 1), the “fold loss of CT-L activity compared to 1” value worked out at 10 fold.

Consider `Cc1ccc(-c2noc(CN(C(=O)COc3ccccc3)C(C)C)n2)cc1` [Compound 11k, N-Isopropyl-2-phenoxy-N-((3-p-tolyl-1,2,4-oxadiazol-5-yl)methyl)acetamide], for which, in test [5] (relative to compound 1), the “fold loss of CT-L activity compared to 1” value worked out at 14 fold.

As for `CC(C)N(Cc1nc(-c2ccc(C(F)(F)F)cc2)no1)C(=O)COc1ccccc1` [Compound 11l, N-Isopropyl-2-phenoxy-N-((3-(4-(trifluoromethyl)phenyl)-1,2,4-oxadiazol-5-yl)methyl)acetamide], the “fold loss of CT-L activity compared to 1” value in test [5] (relative to compound 1) worked out at 18 fold.

For `CC(C)N(Cc1nc(-c2ccccc2)no1)C(=O)COc1ccc(-c2ccccc2)cc1` [Compound 11q, 2-(Biphenyl-4-yloxy)-N-isopropyl-N-((3-phenyl-1,2,4-oxadiazol-5-yl)methyl)acetamide], the half-inhibitory concentration (IC50) – broadly, the concentration that gives 50% inhibition – in test [5] is > 10 µM.

As for `CC(C)N(Cc1nc(-c2ccccc2)no1)C(=O)COc1ccc2cc(Br)ccc2c1` [Compound 11r, 2-(6-Bromonaphthalen-2-yloxy)-N-isopropyl-N-((3-phenyl-1,2,4-oxadiazol-5-yl)methyl)acetamide], in test [5], the IC50 was > 10 µM.

Turning to `CC(C)N(Cc1nc(-c2ccccc2)no1)C(=O)COc1ccc(F)cc1` [Compound 11s, 2-(4-Fluorophenoxy)-N-isopropyl-N-((3-phenyl-1,2,4-oxadiazol-5-yl)methyl)acetamide], the “fold loss of CT-L inhibitory activity compared to 11b” value in test [5] (relative to 11b) is listed as 16 fold.

Regarding `Cc1ccc(OCC(=O)N(Cc2nc(-c3ccc(C)cc3)no2)CC(C)C)cc1` [Compound 12a, N-Isobutyl-N-((3-p-tolyl-1,2,4-oxadiazol-5-yl)methyl)-2-(p-tolyloxy)acetamide], in test [5] (relative to compound 1), the “fold loss of CT-L activity compared to 1” value came to 4 fold.

`CCN(Cc1nc(-c2ccc(C)cc2)no1)C(=O)COc1ccc(C)cc1` [Compound 12b, N-Ethyl-N-((3-p-tolyl-1,2,4-oxadiazol-5-yl)methyl)-2-(p-tolyloxy)acetamide]: the “fold loss of CT-L activity compared to 1” value in test [5] (relative to compound 1) is 10 fold.

In the case of `Cc1ccc(CNC(=O)N(Cc2nc(-c3ccccc3)no2)C(C)C)cc1` [Compound 14, 1-Isopropyl-3-(4-methylbenzyl)-1-((3 phenyl-1,2,4-oxadiazol-5-yl)methyl)urea], the concentration for half-maximal inhibition (IC50) in test [5] is > 10 µM.

With `Cc1ccc(OCC(=O)N(CCc2nc(-c3ccccc3)no2)C(C)C)cc1` [Compound 23, N-Isopropyl-N-(2-(3-phenyl-1,2,4-oxadiazol-5-yl)ethyl)-2-(p-tolyloxy)acetamide], the IC50 in test [5] is > 10 µM.

For `CC(=O)N[C@@H](CSC(=O)[C@]1([C@@H](O)C(C)C)NC(=O)[C@H](C)[C@@H]1O)C(=O)O` [lactacystin, reference compound], the “CT-L activity recovered upon dialysis” value in test [2] (after 18 hours of dialysis, lactacystin 2.5 μM) is “very little CT-L activity was recovered”.
